CASP6 VEID inh = inhibitors of human caspase-6. hit rate 0.53% among 350,000. AID 686996. inhibition, % at 12.5 µM. purified caspase-6, Z-VEID-R110 cleavage fluorescence;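 active means mean inhibition across replicates at least about 35%, with every replicate also reaching that limit, limit read from the data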;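 further: 0% = median of neutral control wells and 100% = no fluorescence left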
Target sequence (P55212 24-179 limits assumed): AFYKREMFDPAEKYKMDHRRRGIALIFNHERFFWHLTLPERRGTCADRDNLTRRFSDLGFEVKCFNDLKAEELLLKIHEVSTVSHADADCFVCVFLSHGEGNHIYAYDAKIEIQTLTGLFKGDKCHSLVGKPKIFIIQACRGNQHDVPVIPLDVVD
Target sequence (P55212 194-293 limits assumed): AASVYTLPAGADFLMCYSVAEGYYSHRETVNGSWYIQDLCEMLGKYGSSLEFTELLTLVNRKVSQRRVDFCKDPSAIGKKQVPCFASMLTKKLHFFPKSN
ARNT-TACC3 inh = ARNT/TACC3 interaction disruption. Q9Y6A5. AlphaScreen His-ARNT PAS-B/GST-TACC3 binding, luminescence; TACC3 fragment carries E629A point mutation. inhibition, % at 9.99 µM. hit rate 0.66% among 390,000;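 active means mean inhibition of replicates at least 50% and at least half of replicates each reaching 50%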;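 further: 0% = complete ARNT plus TACC3 wells and 100% = ARNT alone without TACC3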
S100A4 MyoIIA = blocks human S100A4 binding to myosin IIA peptide; P26447; S100A4/TAMRA-MyoIIA peptide fluorescence polarization; inhibition, % at 10.7 µM; hit rate 0.14% among 360,000; AID 652163;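 active means mean inhibition of at least 70% across replicates, with every replicate also reaching that level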
Target sequence (P26447 whole entry, looked up): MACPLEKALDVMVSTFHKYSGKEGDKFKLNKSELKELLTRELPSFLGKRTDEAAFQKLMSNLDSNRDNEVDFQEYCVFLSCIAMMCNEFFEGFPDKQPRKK
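System – human S100A4 monomer protein, biochemical binding assay · Buffer or medium – Calcium-containing HEPES buffer, pH 7.2 · Timing – 5 min between mix addition and reading · Also added – TAMRA-labelled myosin IIA heavy-chain peptide probe, 5 nM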
PGC1a acetyl inh = modulators of PGC1a acetylation | U2OS PGC1a acetylation, AlphaScreen anti-acetyl-lysine; with virally co-expressed GCN5 acetyltransferase | inhibition, % at 15.6 µM | hit rate 0.17% among 350,000 | AID 651687;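 active means every replicate shows inhibition of at least 40%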;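 further: 0% = neutral control wells and 100% = positive control wells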
ERAP1 inh = blocks human ERAP1 aminopeptidase activity; recombinant ERAP1, Leu-AMC fluorescence, 60 min; inhibition, % at 10.7 µM; hit rate 0.15% among 340,000; AID 652197;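 active means mean replicate inhibition of at least 30%, or all replicates individually reaching that 30% level; inactive means mean below 30% and not every replicate reaching it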;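 further: 0% = neutral control wells and 100% = L-leucinethiol positive control wells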
Ecoli rRNA inh = inhibitors of bacterial rRNA selective over humanized ribosomes; E. coli WT GFP vs humanized-ribosome RFP mutants, fluorescence, 24 h; stronger effect = lower value; DMSO median 0, no signal -100; GFP signal change (wild-type ribosome), % (concentration not given with the values); hit rate 1.6% among 350,000;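 active means significant combined selectivity score with lowered wild-type GFP, culture density cut under 30%, mutant RFP and density less affected; inactive means any of these conditions unmet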
Active calls of the source: *; / = no result given; + = active, no number. Most compounds without a hit are left out; they make up all but 2.4% or so of the library.

SMILES	CASP6 VEID inh	ARNT-TACC3 inh	S100A4 MyoIIA	PGC1a acetyl inh	ERAP1 inh	Ecoli rRNA inh
CCC(=O)Nc1nc(C)c(-c2csc(Nc3cccc(C(=O)O)c3)n2)s1	3	-4	-5	12	4	/
CCCNC(=O)Nc1ccc2c(c1)C(=O)N(C)C[C@H](OC)[C@@H](C)CN(CCC(F)(F)F)[C@H](C)CO2	/	/	/	6	/	-3
Cc1cccc(Nc2nc(-c3ccc(F)cc3)cs2)n1	-1	-2	-9	-5	0	-18*
C[C@@H]1Cc2c(O)c(O)cc(O)c2C(=O)O1	/	7	/	0	/	/
O=C(CSc1nnc2c(n1)[nH]c1ccccc12)Nc1ccc(S(=O)(=O)Nc2ncccn2)cc1	-2	49*	-4	/	0	18
CCOC(=O)c1ccc(-n2c(N)c(C(=O)NCc3ccco3)sc2=S)cc1	5	11	-2	-1	1	-26*
CN(CC(=O)Nc1ccccc1C(F)(F)F)C(=O)CSc1nnc(-c2ccncc2)n1C	-1	1	-12	-1	35*	8
C[C@@H]1CN([C@@H](C)CO)C(=O)c2cc(NC(=O)c3ccncc3)ccc2O[C@@H](C)CCCCO[C@H]1CN(C)C(=O)Nc1ccc(F)cc1	1	2	-10	25	0	-2
O=[N+]([O-])c1cc(C(F)(F)F)cc([N+](=O)[O-])c1NCCNC(=S)Nc1cccc(F)c1	-2	9	-7	2	0	-25*
O=C(CSc1nc2ccccc2c(=O)[nH]1)c1ccc(O)c(O)c1	70*	10	-2	5	5	-11
OCCN(Cc1ccccc1)CC1CC2C=CC1C2 (stereo unspecified)	/	-2	/	-1	/	/
O=C(O)Cc1ccc(N=Nc2c(O)c(C(=O)O)cc3ccccc23)cc1	40*	18	1	6	-4	-11
COc1ccc(NC(=O)Nc2ccc3c(c2)C(=O)N([C@@H](C)CO)C[C@H](C)[C@@H](CN(C)C(=O)NC(C)C)O3)cc1	0	-7	0	-4	0	0
COc1ccc(C#Cc2ccc([C@@H]3[C@@H](CO)N4CCCCN(C(=O)Nc5ccc(F)cc5)C[C@@H]34)cc2)cc1	1	31	102*	-4	-2	6
COc1ccc(Cc2nnc(NC(=O)c3ccccc3[N+](=O)[O-])s2)cc1	1	3	-5	7	1	-30*
Cc1[nH]n(C(N)=S)c(=O)c1N=Nc1cccc(C(F)(F)F)c1	-3	-17	-2	/	-5	8
CCC(C)OC(=O)C[N+](C)(C)CCOC1CC2CCC1(C)C2(C)C (stereo unspecified)	4	-4	6	-6	2	-54
COc1ccccc1CN(C)CC(=O)Nc1ccc(Cl)cc1F	/	-13	4	/	-2	-44
CC(=O)c1sc(-c2ccc(Cl)cc2)cc1N	2	-4	-1	/	1	-30*
C=C[C@]1(C)C=C2C(=O)[C@@]3(O)OC(=O)[C@@]4(CCCC(C)(C)[C@H]34)[C@@]2(O)CC1	37*	/	0	15	-1	-5
O=C(O)c1cccc(-n2cccc2/C=C2/NC(=O)N(c3ccc(Cl)cc3)C2=O)c1	84*	13	-3	0	-2	9
COc1ccccc1NS(=O)(=O)c1cccc(C(=O)N/N=C/c2c(CO)cnc(C)c2O)c1	-11	/	-7	/	-15	-15
Cc1cccc(NC(=O)c2c(-c3ccccc3)noc2C)n1	3	-8	17	/	-3	2
COc1ccc(C(=O)Oc2cccc3cccnc23)cc1[N+](=O)[O-]	11	56*	-2	2	5	4
O=C(CCS(=O)(=O)c1ccc(Br)cc1)N1CCCCCC1	61*	-4	0	2	2	-2
SMILES	CASP6 VEID inh	ARNT-TACC3 inh	S100A4 MyoIIA	PGC1a acetyl inh	ERAP1 inh	Ecoli rRNA inh
O=C(NCC[C@H]1CC[C@@H](NS(=O)(=O)Cc2ccccc2)[C@@H](CO)O1)C1CCC1	/	/	/	4	/	-1
CCOC(=O)/C(C#N)=C/Nc1ccccc1NS(=O)(=O)c1cccc(C(C)=O)c1	38*	-8	-7	7	-1	-9
C[C@@H]1CN([C@H](C)CO)C(=O)c2cc(C#Cc3ccccc3)cnc2O[C@@H]1CN(C)C(=O)c1ccccc1F	2	26	74*	28	-2	2
O=C(C[C@@H]1CC[C@@H](NC(=O)C2CC2)[C@H](CO)O1)NC1CCC1	3	-1	-22	-13	2	0
C/C=C/c1ccc2c(c1)O[C@@H](CN(C)C(=O)Cc1ccncc1)[C@H](C)CN([C@H](C)CO)S2(=O)=O	3	0	-7	-4	1	-1
O=C(NCCCN1CCOCC1)C(=O)N/N=C/c1ccccc1O	-6	69*	-2	9	0	10
Cc1cc(OCC(=O)N(C)Cc2ccccc2)ccc1Cl	3	-3	-1	/	0	-30*
CO[C@@H]1CN(C)C(=O)c2ccc(NS(=O)(=O)c3ccc(C)cc3)cc2OC[C@@H](C)N(Cc2ccccn2)C[C@H]1C	2	+	3	-9	0	-2
C[C@@H]1CN([C@H](C)CO)C(=O)c2cc(NS(=O)(=O)c3cn(C)cn3)ccc2O[C@@H](C)CCCCO[C@@H]1CN(C)C	0	5	-6	6	0	3
CC(=O)N1CCCCN2[C@H](C1)[C@@H](c1ccc(Br)cc1)[C@@H]2CO	-2	-10	0	6	-1	1
CCN1[C@H](C(=O)NCc2ccc(F)cc2)[C@@H](CO)[C@@H]2Cn3c(ccc(-c4ccccc4OC)c3=O)[C@@H]21	-4	-2	-3	/	-1	-4
COc1ccc(NC(=O)N(C)C[C@@H]2OCCCC[C@@H](C)Oc3ccc(NS(=O)(=O)c4ccc(Cl)cc4)cc3C(=O)N([C@H](C)CO)C[C@@H]2C)cc1	-4	-2	139*	11	-5	-2
O=C(CSc1nc2ccccc2n1CCc1ccccc1)N1CCOCC1	0	20	-2	/	2	-23
CC(C)c1ccc2oc(=O)cc(CN3CCCCC3)c2c1	0	-1	0	4	2	-21*
O=C(O)c1cccc(-n2c(O)c(C=C3N=c4ccccc4=N3)sc2=S)c1	59*	19	10	-2	4	7
COc1ccc(CNc2cc(C)ccc2C)c(OC)c1OC	/	8	/	/	/	/
O=C(COC(=O)c1cccs1)Nc1cccc(S(=O)(=O)NC2=NCCCCC2)c1	-6	4	-2	/	-2	4
